Bioassay records (PubChem BioAssay)
The list is not random: actives were taken first. Their share in the collection is about 4.4%.
AHR act: activates the human aryl hydrocarbon receptor. P35869. AHR-responsive luciferase reporter cells, luminescence. activation, % at 5 µM. actives 2.5% (n = 320,000); in the data active means activation above about 47%;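 further: 0% = vehicle wells and 100% = reference agonist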
Target sequence (P35869 whole entry, looked up): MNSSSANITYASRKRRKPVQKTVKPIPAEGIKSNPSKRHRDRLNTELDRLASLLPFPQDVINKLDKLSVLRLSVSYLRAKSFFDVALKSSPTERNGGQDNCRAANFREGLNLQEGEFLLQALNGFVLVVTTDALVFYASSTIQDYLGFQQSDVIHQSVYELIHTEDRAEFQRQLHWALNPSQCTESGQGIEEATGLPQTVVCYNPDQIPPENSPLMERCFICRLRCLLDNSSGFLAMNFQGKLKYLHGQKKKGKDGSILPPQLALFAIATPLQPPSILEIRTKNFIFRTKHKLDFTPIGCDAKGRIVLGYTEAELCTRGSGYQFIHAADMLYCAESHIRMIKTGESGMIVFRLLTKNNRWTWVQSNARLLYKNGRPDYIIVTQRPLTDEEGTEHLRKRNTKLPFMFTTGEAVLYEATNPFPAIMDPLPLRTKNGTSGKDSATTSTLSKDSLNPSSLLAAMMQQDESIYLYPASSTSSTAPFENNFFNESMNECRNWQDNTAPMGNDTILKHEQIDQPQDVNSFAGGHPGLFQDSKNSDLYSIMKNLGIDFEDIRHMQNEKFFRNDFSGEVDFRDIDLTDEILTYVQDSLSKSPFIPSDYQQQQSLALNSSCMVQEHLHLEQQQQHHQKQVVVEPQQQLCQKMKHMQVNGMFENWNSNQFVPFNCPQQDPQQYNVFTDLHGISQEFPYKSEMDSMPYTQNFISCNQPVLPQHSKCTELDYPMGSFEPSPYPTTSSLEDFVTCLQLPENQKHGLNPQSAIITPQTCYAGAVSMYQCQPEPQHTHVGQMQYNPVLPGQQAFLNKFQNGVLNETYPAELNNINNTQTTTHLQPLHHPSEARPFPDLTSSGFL
AI-2 QS modul: modulators of Vibrio harveyi AI-2 quorum sensing system; actives 0.4% (n = 300,000); AID 2094; activity change, % at 7.5 µM; Vibrio harveyi JMH597 AI-2 luminescence/OD600 ratio, 9 h; stronger effect = lower value; strain lacks LuxN and CqsS sensors; 0 = neutral-control median; in the data active means activity change below about -75%, passing the limit was not always enough;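 further: luminescence divided by OD600 gain over 9 h not by final OD600 alone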
MsrA inh: inhibits bovine methionine sulfoxide reductase A | inhibition, % at 15.5 µM | actives 0.75% (n = 360,000) | purified bovine MsrA, absorbance read-out; in the data active means inhibition above about 4.5%;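 further: 0% = vehicle wells with enzyme and 100% = reference inhibitor wells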
HTR2A ag: activates the mouse 5-HT2A serotonin receptor | AID 624169 | activation, % at 7.6 µM | CHO-K1 mHTR2A beta-arrestin complementation, luminescence; percent of 30 µM serotonin response | actives 0.66% (n = 360,000);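 active means activation above a run cutoff, the mean activation of all tested compounds plus 3 SD, cut at about 14% in these data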;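 further: 0% = plate median of compound wells and 100% = 30 µM serotonin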
MsrA act: activates bovine MsrA enzyme; purified bovine MsrA, absorbance read-out; activation, % at 10.6 µM; actives 0.3% (n = 360,000); AID 602163; in the data active means activation above about 7.5%;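 further: 0% = vehicle and 100% = reference activator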
TbMetRS inhib: Trypanosoma brucei MetRS inhibition. inhibition, % at 11.9 µM. actives 0.4% (n = 360,000). purified T. brucei MetRS, ATP depletion, Kinase-Glo luminescence. AID 624268;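 active means inhibition above a per-plate cutoff of the control wells' mean inhibition plus 3 SD, cut at about 5.5% in these data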;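 further: 0% = DMSO wells median and 100% = median of wells with control inhibitor compound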
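Test system – parasite MetRS enzyme · Reagent – substrates ATP, L-methionine and bulk Escherichia coli tRNA · Doses – 11.9 µM compound single dose, 0.9% DMSO · Times – 15 min enzyme-compound preincubation, 2 h reaction, 10 min detection, 25 °C · Signal – Kinase-Glo luminescence, ATP depletion format · Controls – DMSO-only wells as low control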
* hit, by the source's call.

O=C(NCCc1ccccc1)c1ccccc1C(=O)NCCc1ccccc1 was read as AHR act 70*, AI-2 QS modul 3, MsrA inh -1, HTR2A ag -1, MsrA act 1 and TbMetRS inhib 0.
Screening COc1cccc(OCc2nc3ncc(Br)cc3[nH]2)c1 returned AHR act 19, AI-2 QS modul 27, MsrA inh -2, HTR2A ag 6, MsrA act 2 and TbMetRS inhib 4.
`O=C(COC(=O)C1CCC(N2C(=O)C3C4CCC(C4)C3C2=O)CC1)c1ccc(F)cc1` (centres undefined) gave AHR act -1, AI-2 QS modul 16, MsrA inh 0, HTR2A ag 2, MsrA act 1 and TbMetRS inhib 0.
Screening C=CCOCCn1[nH]c2ccccc2c1=O returned AHR act 0, MsrA inh 1, HTR2A ag 4, MsrA act -2 and TbMetRS inhib 0.
For O=C(NCCC(=O)N1CCN(c2ccc(F)cc2)CC1)c1ccco1 the results were MsrA inh -1, HTR2A ag -5, MsrA act 2 and TbMetRS inhib -1.
For COc1ccc(Cl)cc1C(=O)Nc1cccc2ncccc12 the results were AHR act 66*, AI-2 QS modul -22, MsrA inh 1, HTR2A ag 0, MsrA act -9 and TbMetRS inhib -1.
Screening CCOC(=O)C1=CC[C@@H](c2ccccc2)N(S(=O)(=O)c2ccc(C)cc2)[C@@H]1C#N returned MsrA inh 0, HTR2A ag -6 and TbMetRS inhib 0.
For CCOc1ccc(NC(=O)COC(=O)Cn2cnc3ccccc32)cc1 the results were AHR act 1, MsrA inh -2, HTR2A ag -6, MsrA act -3 and TbMetRS inhib 0.
For O=C(N/N=C/c1ccccn1)c1cc(-c2ccc(Br)cc2)nc2ccccc12 the results were AHR act 23, AI-2 QS modul 11, MsrA inh 0, HTR2A ag -4, MsrA act -2 and TbMetRS inhib -1.
For C=CC[C@]12C[C@@]3(O[C@H](c4ccccn4)N=C3C[C@H](c3ccc(OC)cc3)[C@H]1C)N(C1CCN(Cc3ccccc3)CC1)C2=O the results were MsrA inh 0.
Oc1ccc(-c2csc(Nc3cccc4ccccc34)n2)cc1O was read as AHR act 52*, AI-2 QS modul 6, MsrA inh 0, HTR2A ag -1, MsrA act 0 and TbMetRS inhib -1.
For O=[N+]([O-])c1cccc(-c2nc(-c3ccccc3)no2)c1 the results were AHR act 58*, AI-2 QS modul 15, MsrA inh 0, HTR2A ag 6, MsrA act 3 and TbMetRS inhib 0.
For CC1CCc2sc(C(=O)NN=C3CCC(c4ccccc4)CC3)cc2C1 (centres undefined) the results were AHR act 28, AI-2 QS modul 24, MsrA inh 0, HTR2A ag 1, MsrA act -3 and TbMetRS inhib 0.
Screening COc1ccc2[nH]c3c(N4CCC(O)(c5cccc(C(F)(F)F)c5)CC4)ncnc3c2c1 returned AHR act 68*, AI-2 QS modul 7, MsrA inh 1, HTR2A ag -4, MsrA act -6 and TbMetRS inhib 0.
Screening COc1ccc(C(C)=O)cc1COC(=O)[C@H](Cc1ccccc1)NC(=O)c1ccco1 returned AHR act 1, MsrA inh 0, HTR2A ag 3, MsrA act -3 and TbMetRS inhib 0.
For CN(C)CC1CCCCC1OC(=O)/C=C/c1ccccc1 (centres undefined) the results were AHR act 2, AI-2 QS modul 9, MsrA inh 1, HTR2A ag -9, MsrA act -1 and TbMetRS inhib 3.
For COc1ccc(CCNc2cc(C)nc3c(-c4ccc(Cl)cc4)cnn23)cc1OC the results were AHR act 69*, AI-2 QS modul 35, MsrA inh 2, HTR2A ag -1, MsrA act -2 and TbMetRS inhib -1.
For CCc1ccc(NC(=O)CSc2nnc(Cn3c(=O)sc4ccccc43)n2C)cc1 the results were AHR act 78*, MsrA inh 0, HTR2A ag 1, MsrA act -3 and TbMetRS inhib 0.
CCc1nc2ccc(C(=O)NCc3cccs3)cn2c1N(CCC(C)C)CCN(C)C was read as MsrA inh -1, HTR2A ag 2, MsrA act 0 and TbMetRS inhib 0.
`Cn1ncc([N+](=O)[O-])c1C(=O)Nc1ccc(-c2ccccc2)cc1` gave AHR act 73*, AI-2 QS modul 11, MsrA inh 0, HTR2A ag -4, MsrA act -1 and TbMetRS inhib -1.
`Cc1ccnc(NC(=O)C2CCN(S(=O)(=O)c3ccc(C)c(C)c3)CC2)c1` gave AHR act -5, AI-2 QS modul 9, MsrA inh 0, HTR2A ag 7, MsrA act -3 and TbMetRS inhib 0.
`CCOC(=O)CN1CC23C=CC(O2)C(C(=O)Nc2ccc4c(c2)OCO4)C3C1=O` (centres undefined) gave AHR act 70*, AI-2 QS modul 13, MsrA inh 0, HTR2A ag -3, MsrA act 1 and TbMetRS inhib 0.
`COc1cc2c(cc1NC(=O)CN(C)Cc1ccc(OC)c(OC)c1)oc1ccccc12` gave AHR act 34, AI-2 QS modul 77, MsrA inh 4.6*, HTR2A ag -7, MsrA act -7 and TbMetRS inhib 0.
Screening CC(=O)Nc1ccc2ccccc2c1 returned AHR act 3, AI-2 QS modul 32, HTR2A ag 1, MsrA act -11 and TbMetRS inhib -1.
`Cc1cc(C)cc(OCc2ccc(C(=O)NN)o2)c1` gave AHR act 79*, AI-2 QS modul 7, MsrA inh -1, HTR2A ag -2, MsrA act -2 and TbMetRS inhib 0.
For COc1ccc(S(=O)(=O)NCC(c2cccnc2)N2CCN(Cc3ccccc3)CC2)cc1 (centres undefined) the results were AHR act 0, AI-2 QS modul 9, MsrA inh -1, HTR2A ag -1, MsrA act -1 and TbMetRS inhib 0.
`CCc1ccc(C(=O)CN2C(=O)NC3(CCc4ccccc43)C2=O)cc1` (centres undefined) gave AHR act 8, MsrA inh 1, HTR2A ag -7, MsrA act -2 and TbMetRS inhib 0.
`COc1cccc(NC(=O)Nc2cccnc2)c1` gave AHR act 50*, AI-2 QS modul 5, MsrA inh 1, HTR2A ag 0, MsrA act -2 and TbMetRS inhib 0.
For CCOC(=O)CN(C(=O)CSc1nnc2c(n1)[nH]c1ccccc12)c1ccccc1 the results were AHR act 10, AI-2 QS modul 31, MsrA inh 2, HTR2A ag 0, MsrA act -1 and TbMetRS inhib 1.
For CCSc1nc2c(c(=O)[nH]1)C(c1cccnc1)C(C(=O)OC)=C(C)N2 (centres undefined) the results were AHR act 4, AI-2 QS modul 24, MsrA inh 0, HTR2A ag -1, MsrA act -2 and TbMetRS inhib 0.
For CCCC(=O)Nc1c(C(=O)OCC)[nH]c2ccccc12 the results were AHR act 58*, AI-2 QS modul 6, MsrA inh 0, HTR2A ag -4, MsrA act -4 and TbMetRS inhib -1.
`Cc1cc(N2CCN(CC(C)(C)O)C[C@@H]2C)ccc1N1CCN(CC(C)(C)O)[C@H](C)C1` gave MsrA inh 1.
Screening CC(=O)Nc1ccc(-c2csc(N/N=C\c3ccncc3)n2)cc1 returned AHR act 61*, AI-2 QS modul 13, MsrA inh 1, HTR2A ag -2, MsrA act -4 and TbMetRS inhib 1.
